Active and inactive are the calls of the source. The calls are words filed in the database; no cut-off is given here. Where a SMILES comes first, the peptide text is derived from it.
Columns and labels:
[1] = test system: Lipid bilayer; test: Inhibition of PEG-induced DOPC/DOPE/DOPG (60/30/10 mol%) small unilamellar vesicles assessed as lipid mixing at 1:100 compound: lipid concentration preincubated for 10 mins followed by PEG addition by spectrofluorometric analysis (reference value: 57.4 +/- 2.2 %)
Outline: (§1)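 Lipid mixing followed as FRET dilution. Vesicles carrying 0.8 mol% NBD-PE and Rh-PE mixed 1:9 with probe-free vesicles at 200 μM lipid. Peptide 2 μM added 10 min before 6% (w/v) PEG at 37 °C. NBD donor intensity rise recorded over time; TX-100 defines complete mixing.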

[2] = test system: Lipid bilayer; test: Inhibition of PEG-induced DOPC/DOPE/DOPG/CH (50/30/10/10 mol%) small unilamellar vesicles assessed as lipid mixing at 1:100 compound: lipid concentration preincubated for 10 mins followed by PEG addition by spectrofluorometric analysis (reference value: 67.8 +/- 2.7 %); outline: as §1
[3] = test system: Lipid bilayer; test: Inhibition of PEG-induced DOPC/DOPE/DOPG/CH (40/30/10/20 mol%) small unilamellar vesicles assessed as lipid mixing at 1:100 compound: lipid concentration preincubated for 10 mins followed by PEG addition by spectrofluorometric analysis (reference value: 92.7 +/- 3.7 %); outline: as §1
[4] = test system: Lipid bilayer; test: Inhibition of PEG-induced DOPC/DOPE/DOPG (60/30/10 mol%) small unilamellar vesicles assessed as content mixing at 1:100 compound: lipid concentration preincubated for 10 mins followed by PEG addition by fluorescence based analysis (reference value: 16.7 +/- 0.6 %)
Outline: (§2)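 Content mixing by Tb3+/DPA complex fluorescence. Vesicles loaded with 8 mM TbCl3 or 80 mM DPA, external probe removed by gel filtration. Mixed 1:1 at 200 μM lipid; peptide 2 μM added 10 min before 6% (w/v) PEG, 37 °C. Normalised to co-encapsulated and detergent-treated samples.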

[5] = test system: Lipid bilayer; test: Inhibition of PEG-induced DOPC/DOPE/DOPG/CH (50/30/10/10 mol%) small unilamellar vesicles assessed as content mixing at 1:100 compound: lipid concentration preincubated for 10 mins followed by PEG addition by fluorescence based analysis (reference value: 11.4 +/- 0.4 %); outline: as §2
[6] = test system: Lipid bilayer; test: Inhibition of PEG-induced DOPC/DOPE/DOPG/CH (40/30/10/20 mol%) small unilamellar vesicle assessed as content mixing at 1:100 compound: lipid concentration preincubated for 10 mins followed by PEG addition by fluorescence based analysis (reference value: 23.0 +/- 0.9 %); outline: as §2
[7] = test system: Lipid bilayer; test: Inhibition of PEG-induced DOPC/DOPE/DOPG (60/30/10 mol%) small unilamellar vesicle assessed as content leakage at 1:100 compound: lipid concentration preincubated for 10 mins followed by PEG addition by fluorescence based analysis (reference value: 11.7 +/- 0.4 %)
Outline: (§3)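 Leakage read as loss of fluorescence from vesicles co-encapsulating 8 mM TbCl3 and 80 mM DPA, external probe removed. Lipid 200 μM; peptide 2 μM added 10 min before 6% (w/v) PEG at 37 °C. 100% leakage set with 0.1% (w/v) Triton X-100.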

[8] = test system: Lipid bilayer; test: Inhibition of PEG-induced DOPC/DOPE/DOPG/CH (50/30/10/10 mol%) small unilamellar vesicles assessed as content leakage at 1:100 compound: lipid concentration preincubated for 10 mins followed by PEG addition by fluorescence based analysis (reference value: 13.6 +/- 0.5 %); outline: as §3
[9] = test system: Lipid bilayer; test: Inhibition of PEG-induced DOPC/DOPE/DOPG/CH (40/30/10/20 mol%) small unilamellar vesicles assessed as content leakage at 1:100 compound: lipid concentration preincubated for 10 mins followed by PEG addition by fluorescence based analysis (reference value: 11.1 +/- 0.4 %); outline: as §3
[10] = test system: Lipid bilayer; test: Binding affinity to DOPC/DOPE/DOPG (60/30/10 mol%) small unilamellar vesicles assessed as membrane organization and dynamic by measuring increase in fluorescence intensity at 1:100 compound: lipid concentration by tryptophan fluorescence based spectrofluorometric analysis
Outline: (§4)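 Tryptophan fluorescence spectra of the peptide recorded in buffer and with SUVs. Lipid:peptide 100:1, total lipid 200 μM, in 10 mM TES, 100 mM NaCl, 1 mM CaCl2, 1 mM EDTA, pH 7.4. At least three independent measurements averaged.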

[11] = test system: Lipid bilayer; test: Binding affinity to DOPC/DOPE/DOPG/CH (50/30/10/10 mol%) small unilamellar vesicles assessed as membrane organization and dynamic by measuring increase in fluorescence intensity at 1:100 compound: lipid concentration by tryptophan fluorescence based spectrofluorometric analysis; outline: as §4
[12] = test system: Lipid bilayer; test: Binding affinity to DOPC/DOPE/DOPG/CH (40/30/10/20 mol%) small unilamellar vesicles assessed as membrane organization and dynamic by measuring increase in fluorescence intensity at 1:100 compound: lipid concentration by tryptophan fluorescence based spectrofluorometric analysis; outline: as §4
[13] = test system: Lipid bilayer; test: Inhibition of PEG-induced DOPC/DOPE/DOPG/CH (50/30/10/10 mol%) small unilamellar vesicles assessed as increase in lipid mixing at 1:100 compound: lipid concentration preincubated for 10 mins followed by PEG addition by spectrofluorometric analysis relative to control; outline: as §1
[14] = test system: Lipid bilayer; test: Inhibition of PEG-induced DOPC/DOPE/DOPG/CH (50/30/10/10 mol%) small unilamellar vesicles assessed as content mixing at 1:100 compound: lipid concentration preincubated for 10 mins followed by PEG addition by fluorescence based analysis relative to control; outline: as §2
[15] = test system: Lipid bilayer; test: Inhibition of PEG-induced DOPC/DOPE/DOPG/CH (50/30/10/10 mol%) small unilamellar vesicles assessed as content leakage at 1:100 compound: lipid concentration preincubated for 10 mins followed by PEG addition by fluorescence based analysis relative to control; outline: as §3
[16] = test system: Lipid bilayer; test: Inhibition of PEG-induced DOPC/DOPE/DOPG/CH (40/30/10/20 mol%) small unilamellar vesicles assessed as increase in lipid mixing at 1:100 compound: lipid concentration preincubated for 10 mins followed by PEG addition by spectrofluorometric analysis relative to control; outline: as §1
[17] = test system: Lipid bilayer; test: Inhibition of PEG-induced DOPC/DOPE/DOPG/CH (40/30/10/20 mol%) small unilamellar vesicles assessed as content mixing at 1:100 compound: lipid concentration preincubated for 10 mins followed by PEG addition by spectrofluorometric analysis relative to control; outline: as §2
[18] = test system: Lipid bilayer; test: Inhibition of PEG-induced DOPC/DOPE/DOPG/CH (40/30/10/20 mol%) (20 CH) small unilamellar vesicles fusion assessed as content mixing at 1:100 compound: lipid concentration preincubated for 10 mins followed by PEG addition by spectrofluorometric analysis; outline: as §2
[19] = test system: Lipid bilayer; test: Disruption of interfacial region in DOPC/DOPE/DOPG (60/30/10 mol%) small unilamellar vesicles at 2 to 10 uM by TMA-DPH based fluorescence anisotropy; details: dose 2-10 µM
Outline: (§5)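 TMA-DPH steady-state anisotropy in SUVs (200 μM total lipid) across a range of peptide concentrations. Excitation 360 nm, emission 428 nm, 5 nm slits. Buffer 10 mM TES, 100 mM NaCl, 1 mM CaCl2, 1 mM EDTA, pH 7.4, 37 °C. Anisotropy from polarised intensities with G-factor correction; mean ± S.E. of at least three measurements.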

[20] = test system: Lipid bilayer; test: Disruption of interfacial region in DOPC/DOPE/DOPG/CH (50/30/10/10 mol%) small unilamellar vesicles at 2 to 10 uM by TMA-DPH based fluorescence anisotropy; details: dose 2-10 µM; outline: as §5
[21] = test system: Lipid bilayer; test: Disruption of interfacial region in DOPC/DOPE/DOPG/CH (40/30/10/20 mol%) small unilamellar vesicles at 2 to 10 uM by TMA-DPH based fluorescence anisotropy; details: dose 2-10 µM; outline: as §5
[22] = test system: Lipid bilayer; test: Inhibition of interfacial polarity in DOPC/DOPE/DOPG (60/30/10 mol%) small unilamellar vesicles assessed as decrease in interfacial polarity at 2 to 10 uM by TMA-DPH fluorescence analysis; details: dose 2-10 µM
Outline: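 Interfacial polarity from TMA-DPH mean fluorescence lifetime in SUVs across peptide concentrations. TCSPC with 340 nm pulsed LED excitation, Ludox for IRF, 10 000 peak counts. Multi-exponential fits with χ2 ≤ 1.2; intensity-averaged lifetime. Run at 37 °C, pH 7.4 TES buffer, 200 μM lipid.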

[23] = test system: Lipid bilayer; test: Reduction of apparent rotational correlation time in DOPC/DOPE/DOPG (60/30/10 mol%) small unilamellar vesicles at 2 to 10 uM by TMA-DPH anisotropy analysis; details: dose 2-10 µM
Outline: (§6)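 Apparent rotational correlation time of TMA-DPH from the Perrin equation, combining steady-state anisotropy and mean lifetime with r0 = 0.4. SUVs at 200 μM lipid with varying peptide, in TES/NaCl/CaCl2/EDTA buffer pH 7.4 at 37 °C; at least three measurements.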

[24] = test system: Lipid bilayer; test: Reduction of apparent rotational correlation time in DOPC/DOPE/DOPG/CH (50/30/10/10 mol%) small unilamellar vesicles at 2 to 10 uM by TMA-DPH anisotropy analysis; details: dose 2-10 µM; outline: as §6
[25] = test system: Lipid bilayer; test: Reduction of apparent rotational correlation time in DOPC/DOPE/DOPG/CH (40/30/10/20 mol%) small unilamellar vesicles at 2 to 10 uM by TMA-DPH anisotropy analysis; details: dose 2-10 µM; outline: as §6
[26] = test system: Influenza A virus H3N2; test: Antiviral activity against Influenza A virus X-31 (H3N2) infected in human A549 cells assessed as reduction in virus-induced cytopathic effect preincubated for 48 hrs followed by viral infection for 45 mins by light microscopic analysis; type: functional, organism-based; details: time 2925.0 min
Outline: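 A549 cells infected with virus–peptide mixtures at increasing peptide concentrations, then assessed by light microscopy for cytopathic effect 48 h after infection.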

[27] = test system: Influenza A virus H3N2; test: Antiviral activity against Influenza A virus X-31 (H3N2) infected in human A549 cells assessed as inhibition of viral infection incubated for 48 hrs post infection by hemagglutination assay (reference value: 4 No unit); type: functional
[28] = test system: Influenza A virus H3N2; test: Antiviral activity against Influenza A virus X-31 (H3N2) infected in human A549 cells assessed as inhibition of viral infection preincubated for 48 hrs followed by viral infection for 45 mins by MTT assay; type: functional, organism-based; details: X-31, A549
Outline: (§7)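 A549 or MDCK cells seeded 1.5 × 10^4 per well, grown 24 h. Virus premixed with two-fold serial peptide dilutions in serum-free medium with trypsin (2.5 μg ml-1). Cells infected 45 min at 37 °C, washed, then kept 48 h in medium with 0.1% FBS, 0.3% BSA and trypsin. MTT 4 h, absorbance 570 nm. CPE inhibition normalised to cell and virus controls, dose-response fit for EC50; at least 3 sets.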

[29] = test system: Influenza A virus H3N2; test: Antiviral activity against Influenza A virus X-31 (H3N2) infected in MDCK cells assessed as inhibition of viral infection preincubated for 48 hrs followed by viral infection for 45 mins by MTT assay; type: functional, organism-based; details: X-31, MDCK; outline: as §7
[30] = test system: Influenza A virus H3N2; test: Antiviral activity against Influenza A virus X-31 (H3N2) infected in human A549 cells assessed as reduction in viral M1 protein expression level incubated for 48 hrs post infection by Western blot analysis; type: functional, organism-based
Outline: (§8)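 Cells seeded at 0.25 × 10^6 per well and co-infected with virus–peptide mixtures as in the CPE assay. Lysed in RIPA with protease inhibitor 48 h post-infection, protein by BCA. Run on 12% SDS-PAGE, transferred to PVDF, blocked in 3% milk. Probed with anti-M1 (1:1000) and HRP anti-mouse IgG (1:10 000); β-actin as loading control after stripping.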

[31] = test system: Influenza A virus H3N2; test: Antiviral activity against Influenza A virus X-31 (H3N2) infected in MDCK cells assessed as reduction in viral M1 protein expression level incubated for 48 hrs post infection by Western blot analysis; type: functional, organism-based; outline: as §8
[32] = test system: Lipid bilayer; test: Inhibition of PEG-induced DOPC/DOPE/DOPG/CH (40/30/10/20 mol%) small unilamellar vesicles assessed as content leakage at 1:100 compound: lipid concentration preincubated for 10 mins followed by PEG addition by spectrofluorometric analysis; outline: as §3

SMILES: CC[C@H](C)[C@H](NC(=O)[C@H](CC(C)C)NC(=O)[C@H](C)NC(=O)[C@@H](NC(=O)[C@H](Cc1ccccc1)NC(=O)[C@H](CCCCN)NC(=O)[C@@H]1CCCN1C(=O)[C@H](CC(N)=O)NC(=O)[C@@H](NC(=O)[C@H](C)NC(=O)[C@H](CS)NC(=O)[C@H](Cc1ccccc1)NC(=O)CNC(=O)[C@H](CO)NC(=O)[C@H](CC(=O)O)NC(=O)[C@H](Cc1c[nH]c2ccccc12)NC(=O)[C@@H](NC(=O)[C@@H](N)[C@@H](C)O)[C@@H](C)O)C(C)C)C(C)C)C(=O)N[C@@H](CS)C(=O)N[C@@H](CC(=O)O)C(=O)N[C@@H](Cc1c[nH]c2ccccc12)C(=O)N[C@@H](CO)C(=O)NCC(=O)O (H-TTWDSGFCAVNPKFVALICDWSG-OH)
- inhibition [1]: 69%
- inhibition [2]: 72.1%
- inhibition [3]: 100%
- inhibition [4]: 9.8%
- inhibition [5]: 8.1%
- inhibition [6]: 15.5%
- inhibition [7]: 8.7%
- inhibition [8]: 8.3%
- inhibition [9]: 14.4%
- Activity [10]: Active
- Activity [11]: Active
- Activity [12]: Active
- inhibition [13]: 6%
- inhibition [14]: 30%
- inhibition [15]: 40%
- inhibition [16]: 8%
- inhibition [17]: 33%
- inhibition [18]: Active
- Activity [19]: Active
- Activity [20]: Active
- Activity [21]: Active; Less Stiff In Membranes
- inhibition [22]: Active; Partial Reduction Is Observed
- Activity [23]: Active
- Activity [24]: Active
- Activity [25]: Active
- Activity [26]: Dose-dependent-effect
- Activity [27]: 0
- EC50 [28]: ~20.4 µM
- EC50 [29]: ~21.6 µM
- Activity [30]: Dose-dependent-effect
- Activity [31]: Dose-dependent-effect
- inhibition [32]: inactive

— ChEMBL document CHEMBL6182829, “Developing peptide-based fusion inhibitors as an antiviral strategy utilizing coronin 1 as a template” (RSC Med Chem, 2025)
